Reference: ChEMBL document CHEMBL2375340, “Cytotoxic bisbenzylisoquinoline alkaloids from Stephania epigaea” (J Nat Prod, 2013)

Assays:
Format in all cases: functional, cell-based
SW480 = assay: Cytotoxicity against human SW480 cells after 48 hrs by MTS assay; conditions: SW480, 48 h
Method in brief: (§1)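 Cells kept in RPMI 1640 with 10% FBS and 100 U/mL penicillin/streptomycin, 37 °C, 5% CO2. Seeded at 5 × 10^3/well with test samples at various concentrations for 48 h. MTS (5 mg/mL in PBS) added, 4 h more. Medium partly replaced by 20% SDS overnight to dissolve formazan. Absorbance read at 570 nm. IC50 calculated by Reed and Muench method. Cisplatin served as positive control.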

SMMC-7721 = assay: Cytotoxicity against human SMMC7721 cells after 48 hrs by MTS assay; conditions: SMMC-7721, 48 h; method in brief: as §1
MCF7 = assay: Cytotoxicity against human MCF7 cells after 48 hrs by MTS assay; conditions: MCF7, 48 h; method in brief: as §1
HL-60 = assay: Cytotoxicity against human HL60 cells after 48 hrs by MTS assay; conditions: HL-60, 48 h; method in brief: as §1
[1] = Cytotoxicity against human ECA109 cells after 48 hrs by MTT assay; conditions: ECa-109, 48 h
Method in brief: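 Cells grown in RPMI 1640 with 10% FBS and 100 U/mL penicillin/streptomycin, humidified 5% CO2, 37 °C. Plated 5 × 10^3/well, exposed to test samples at various concentrations for 48 h. MTT then added in place of MTS, 4 h further. Formazan dissolved overnight in 20% SDS, A570 measured. IC50 by Reed and Muench method. Tanespimycin (17AAG) was the positive control.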

A549 = assay: Cytotoxicity against human A549 cells after 48 hrs by MTS assay; conditions: A549, 48 h; method in brief: as §1

COc1ccc2cc1Oc1ccc(cc1)C[C@H]1c3c(cc4c(c3Oc3cc5c(cc3OC)CCN(C)[C@@H]5C2)OCO4)CCN1C [CEPHARANTHINE] showed an IC50 (SW480) of 4.7 µM, an IC50 (SMMC-7721) of 9.9 µM and an IC50 (MCF7) of 2.9 µM. For the same molecule, the IC50 (HL-60) was 9.2 µM, the IC50 [1] was > 10 µM and the IC50 (A549) was 5 µM.
For C=CCNC1=C2C[C@@H](C)C[C@H](OC)[C@H](O)[C@@H](C)/C=C(\C)[C@H](OC(N)=O)[C@@H](OC)/C=C\C=C(/C)C(=O)NC(=CC1=O)C2=O [TANESPIMYCIN], the IC50 [1] was 1.1 µM.
With COc1ccc2cc1Oc1ccc(cc1)C[C@H]1c3c(cc4c(c3Oc3cc5c(cc3OC)CCN=C5C2)OCO4)CC[N@@+]1(C)[O-] the IC50 (SW480) was > 10 µM, the IC50 (SMMC-7721) was > 10 µM and the IC50 (MCF7) was > 10 µM. The IC50 (HL-60) was > 10 µM, the IC50 [1] was 10 µM and the IC50 (A549) was > 10 µM.
For COc1ccc2cc1Oc1ccc(cc1)C[C@H]1c3cc(c(OC)cc3CCN1C)Oc1c(O)c(OC)cc3c1[C@H](C2)N(C)CC3 [FANGCHINOLINE], the IC50 (SW480) was > 10 µM, the IC50 (SMMC-7721) was > 10 µM and the IC50 (MCF7) was 5 µM. The IC50 (HL-60) was > 10 µM, the IC50 [1] was > 10 µM and the IC50 (A549) was > 10 µM.
With COc1ccc2cc1Oc1ccc(cc1)C[C@H]1c3c(cc4c(c3Oc3cc5c(cc3OC)CCN[C@@H]5C2)OCO4)CCN1C the IC50 (SW480) was 3.7 µM, the IC50 (SMMC-7721) was 4.8 µM and the IC50 (MCF7) was 2.3 µM. It also gave an IC50 (HL-60) of 2.8 µM, an IC50 [1] of 3.2 µM and an IC50 (A549) of 3.7 µM.
With COc1ccc2cc1Oc1ccc(cc1)C[C@H]1c3c(cc(OC)c(O)c3Oc3cc4c(cc3OC)CCN(C)[C@@H]4C2)CCN1C [HOMOAROMOLINE] the IC50 (SW480) was > 10 µM, the IC50 (SMMC-7721) was > 10 µM and the IC50 (MCF7) was 9.5 µM. For the same molecule, the IC50 (HL-60) was > 10 µM, the IC50 [1] was > 10 µM and the IC50 (A549) was > 10 µM.
